An excerpt weighted towards active compounds, which were near 2.5% of everything screened.
mABHD4 FP = ABHD4 (mouse) inhibition, primary FP screen; Q8VD66; purified mABHD4, FP-Rh probe fluorescence polarization; inhibition, % at 8.92 µM; 0.54% of 370,000 active;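 active = inhibition exceeding the mean over every tested compound plus 3 SD, cut at about 30% in these data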;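 also: 0% = plate median of compound wells and 100% = S159A mutant with DMSO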
Target sequence (Q8VD66 whole entry, looked up): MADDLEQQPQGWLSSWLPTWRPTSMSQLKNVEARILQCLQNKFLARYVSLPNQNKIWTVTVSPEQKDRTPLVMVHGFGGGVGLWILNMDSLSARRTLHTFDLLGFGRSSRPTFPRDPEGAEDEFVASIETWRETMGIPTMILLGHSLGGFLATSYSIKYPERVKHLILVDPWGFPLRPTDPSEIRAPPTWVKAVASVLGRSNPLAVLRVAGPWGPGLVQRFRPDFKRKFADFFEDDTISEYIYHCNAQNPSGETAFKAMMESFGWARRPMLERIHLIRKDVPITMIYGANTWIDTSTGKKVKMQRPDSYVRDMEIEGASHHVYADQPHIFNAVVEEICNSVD
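Test system: mABHD4 protein; Read-out basis: % inhibition; Incubation: 45 min + 60 min at 25 °C; Repeats: single replicate; Technique: fluorescence polarization with parallel and perpendicular emission, 525/598 nm; Compound: 8.92 µM, single dose; Benchmarks: full inhibition S159A mutant plus DMSO, zero as sample-well median.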
PRMT1 FP inh = PRMT1 (human) inhibition, primary screen; Q99873; recombinant PRMT1, activity-based probe fluorescence polarization; inhibition, % at 2.79 µM; 1.3% of 370,000 active;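 active = inhibition above about 21% made by adding two undisclosed values, limit read from the data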
Target sequence (Q99873 whole entry, looked up): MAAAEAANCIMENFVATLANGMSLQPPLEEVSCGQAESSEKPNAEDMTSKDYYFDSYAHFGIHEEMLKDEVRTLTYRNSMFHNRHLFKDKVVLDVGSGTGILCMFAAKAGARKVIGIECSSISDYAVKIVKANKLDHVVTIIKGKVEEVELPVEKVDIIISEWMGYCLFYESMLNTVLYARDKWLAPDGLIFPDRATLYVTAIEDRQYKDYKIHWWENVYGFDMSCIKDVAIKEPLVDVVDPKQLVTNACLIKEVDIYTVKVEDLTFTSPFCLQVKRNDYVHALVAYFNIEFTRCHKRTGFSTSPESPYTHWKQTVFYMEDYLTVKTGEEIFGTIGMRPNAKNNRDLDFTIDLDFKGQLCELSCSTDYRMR
HTRA1 inh = HTRA1 (human) protease inhibition; Q92743; recombinant HTRA1, FP-rhodamine activity-based probe, fluorescence polarization; inhibition, % at 5.96 µM; 0.5% of 340,000 active; in the data active = inhibition above about 36%;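 also: 0% = enzyme with DMSO and 100% = wells lacking enzyme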
TCR CD3 inh = blocks the human TCR-CD3 interaction | inhibition, % at 9.4 µM | AID 651800 | TAMRA-labeled TCR probe fluorescence, biochemical | 0.37% of 360,000 active; in the data active = inhibition above about 19%;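 also: recombinant mutant TCR 2C K166C tagged with TAMRA read by polarization; 0% = receptor in buffer alone and 100% = receptor with positive control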
SIAE primary = human SIAE inhibition, primary screen; 0.69% of 370,000 active; Q9HAT2; inhibition, % at 9.66 µM; SIAE FP-Rh probe binding, fluorescence polarization;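 active = inhibition above a cutoff: mean of compounds within the control limits plus 3 SD of those, cut at about 17% in these data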;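 also: 0% = plate median of compound wells and 100% = probe without SIAE protein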
mABHD4 conf = ABHD4 (mouse) inhibition, FP confirmation. shares compounds with mABHD4 FP. purified mABHD4, FP-Rh probe fluorescence polarization. inhibition, % at 8.92 µM. 55% of 1,800 active;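 active = mean inhibition across replicates above the hit cutoff set in the primary screen, cut at about 30% in these data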;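 also: 0% = wild-type ABHD4 with DMSO and 100% = catalytically dead S159A mutant with DMSO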
Numbers without * were called inactive; . = not tested or not shown.

SMILES | mABHD4 FP | PRMT1 FP inh | HTRA1 inh | TCR CD3 inh | SIAE primary | mABHD4 conf
CC(=O)Nc1ccc(S(=O)(=O)Nc2nc3ccccc3nc2Nc2ccc(C(=O)O)c(O)c2)cc1 | 42.6* | 16.4 | 33.9 | 18.6 | -23.8 | 43.1*
Cc1[nH]c2ccccc2c1/C=N/NC(=O)CNC(=O)Cc1ccccc1 | 6.3 | -0.6 | 0.0 | 4.6 | 1.9 | .
CCOc1ccc(OCC(=O)OCc2csc(CC(=O)Nc3ccccc3C)n2)cc1 | 9.9 | 1.6 | -4.9 | 4.8 | -5.9 | .
CCOC(=O)[C@@]12CCCC3=C1N(CCC3)C(=O)[C@H]2CC(=O)N1CCN(C(=O)c2ccco2)CC1 | 5.7 | -1.0 | . | . | 7.6 | .
CCOC(=O)Cc1cc(=O)n2[nH]cc(-c3cccc(Br)c3)c2n1 | 31.9* | -1.2 | 5.0 | 1.3 | -1.0 | 21.9
CCCCNc1c(-c2ccc(OC)c(SC3CCCCC3)c2)nc2cc(C)ccn12 | 30.0* | -0.8 | 5.5 | 8.6 | 12.4 | 37.0*
CCCC[C@@H]1CNC(=O)C(=O)N1CCCC | 0.3 | 1.1 | . | -4.2 | -0.2 | .
Cc1ccc(/C(O)=C/C(=O)C(=O)NNC(=O)C(O)(c2ccccc2)c2ccccc2)cc1 | 1.8 | 1.2 | 22.1 | 2.1 | -7.5 | .
C=CCSC1=N/C(=C\C=C\c2ccco2)C(=O)S1 | 64.1* | 44.5* | 23.7 | 16.1 | 13.3 | 6.8
COc1ccc(C2CC(=O)C(c3ccc(C(C)=O)cc3)=CN2Cc2ccccc2)cc1 (stereo unspecified) | 5.4 | -2.0 | . | -1.2 | 3.3 | .
CCC(C(=O)OCC(=O)N(CC)c1c(N)n(Cc2ccccc2)c(=O)[nH]c1=O)c1ccccc1 (stereo unspecified) | 4.2 | -2.2 | 3.2 | 0.1 | 1.2 | .
N#Cc1ccccc1S(=O)(=O)N1CCN(CC(O)CN2CCOCC2)CC1 (stereo unspecified) | 37.7* | 1.8 | 0.8 | -2.7 | 6.0 | 11.5
Oc1ccc(N2CCN(Cc3c(-c4ccccc4)nc4ccccn34)CC2)cc1 | 30.5* | 22.3* | 16.8 | 2.9 | 5.9 | -2.9
CCCCCCCCCCOC(=O)Cn1c(COc2ccccc2)[n+](C)c2ccccc21 | 30.4* | -0.8 | 20.4 | 2.5 | 0.1 | 33.1*
C(=N\Nc1nc(N2CCCCC2)nc(N2CCCCC2)n1)/c1c[nH]c2ccccc12 | 8.6 | -3.1 | 4.0 | 10.0 | 13.6 | .
Cc1ccc(C)c(S(=O)(=O)Nc2ccc3[nH]c(=O)[nH]c3c2)c1 | 10.1 | 4.7 | 8.6 | -4.2 | 0.5 | .
NC(=O)c1ccc(NC(=O)COC(=O)CCC2CCCC2)cc1 | -2.6 | -5.6 | -2.2 | 5.2 | 12.4 | .
CCCCCCCC1CC(CSc2ncn[nH]2)OC1=O (stereo unspecified) | -5.4 | 0.2 | -1.0 | 2.9 | 0.9 | .
NNc1nc2c(Cl)ccc(Cl)c2s1 | 38.5* | 0.2 | 8.4 | 7.0 | 10.2 | 47.9*
CN1CCN(c2ccc(C(=O)c3ccccc3)cc2[N+](=O)[O-])CC1 | 0.7 | -2.5 | 0.3 | 9.2 | 3.7 | .
O=C(O)c1ccc(NCCC2=CCCCC2)c([N+](=O)[O-])c1 | 41.3* | 0.7 | -4.9 | -2.8 | 0.7 | 45.5*
COc1ccccc1NC(=O)c1cnc(SCC(=O)NCCc2ccccc2)n(C)c1=O | 0.2 | -0.1 | -2.0 | 4.8 | -6.2 | .
CCCCC(=O)N/N=C/c1ccc(-c2ccc([N+](=O)[O-])cc2)o1 | -0.3 | -2.5 | 0.4 | 0.8 | 2.2 | .
CCN1CCN(C(=O)CCc2nnc3ccc(N4CCC5(CC4)OCCO5)nn23)CC1 | -6.5 | 2.3 | 6.3 | -0.7 | -2.7 | .
C=C(C)CN(CC)c1nc(N)c2c(N)nc3c(c2c1C#N)CC(=O)N3C12CC3CC(CC(C3)C1)C2 | 35.6* | 9.2 | 25.3 | 5.4 | 6.9 | 24.9
SMILES | mABHD4 FP | PRMT1 FP inh | HTRA1 inh | TCR CD3 inh | SIAE primary | mABHD4 conf
O=C(Nc1ccccc1C(F)(F)F)c1ncn[nH]1 | -3.8 | 0.3 | -1.0 | -2.7 | 3.6 | .
CCOC(=O)c1c(N)sc2c1CCCC2 | 3.8 | 6.4 | -1.1 | 4.0 | 1.9 | .
COC(=O)c1ccccc1NC(=O)c1ccccc1OC | -0.1 | -1.3 | -6.3 | 9.3 | -4.2 | .
COC(=O)/C=C1\Nc2ccc(Cl)cc2C(=O)NC1=O | 5.0 | 1.9 | . | -4.5 | -0.3 | .
CC(=O)Oc1cc2c3c(c1)/C(=C1/SC(=S)NC1=O)C(=O)N3C(C)(C)C=C2C | 61.2* | 5.2 | 29.2 | 2.5 | 6.0 | 100.7*
Cc1ccc(C)c(N2CCN(C(=O)CCc3nc(-c4cccc(Cl)c4)no3)CC2)c1 | -15.8 | 5.6 | -24.1 | -8.2 | -2.7 | .
CNC(=O)c1nn(C)c(=O)[nH]c1=O | 0.5 | -2.6 | -0.6 | -3.7 | 6.3 | .
CCN(Cc1ccccc1)C(=O)COC(=O)c1cc(S(=O)(=O)Nc2ccccc2OC)ccc1O | 30.9* | 1.0 | 3.5 | 2.6 | -6.8 | 43.9*
O=C(O)C1Cn2c(nc3c(c2=O)C2(CCCC2)Cc2ccccc2-3)S1 (stereo unspecified) | 41.6* | -1.7 | 4.2 | -1.4 | 1.8 | 41.6*
CCN(CC)c1ccc(C(=O)NNC(=O)C2CSC3(C)CCC(=O)N23)cc1 (stereo unspecified) | 39.2* | -1.9 | -5.7 | 3.3 | 1.4 | -1.8
CCOC(=O)Cc1csc(NC(=O)c2sc3nc4ccc(C)cc4cc3c2N)n1 | 35.6* | -0.3 | -17.3 | 2.4 | 4.3 | 14.1
OCC[C@H]1C[C@@H](O)[C@H](O)[C@]2(OCCc3ccccc32)O1 | 35.2* | 0.8 | 8.5 | -3.1 | -0.3 | 0.8
CCc1c(C)nc2ncnn2c1NCCc1ccc(Cl)cc1 | -2.1 | -0.4 | -13.1 | 3.1 | 5.3 | .
CCN=c1scc(C)n1/N=C/c1cc(Br)c(O)c(OC)c1 | 29.7* | -1.2 | 21.2 | -4.3 | 12.3 | 32.5*
COc1cccc(CNS(=O)(=O)c2c(C)nc3sccn3c2=O)c1 | 64.8* | 3.9 | 4.2 | 4.7 | 0.1 | -2.8
CC(CNc1ccccc1O)C(=O)O (stereo unspecified) | 33.7* | 23.5* | 5.5 | -1.3 | 3.7 | 1.9
COc1cc(NC(=O)NS(=O)(=O)c2ccc(C)cc2)cc(OC)c1 | 11.7 | -1.3 | 10.1 | -1.3 | 12.1 | .
COc1ccc(-c2csc(NS(=O)(=O)c3ccc([N+](=O)[O-])cc3)n2)cc1 | 36.7* | 0.6 | 4.2 | 1.7 | 7.1 | 33.6*
CCN(CC)CCCOc1nc(C)nc2c1oc1ccccc12 | 0.5 | 2.0 | 4.2 | -1.7 | -3.3 | .
O=C(Cc1cccs1)N1CCN(S(=O)(=O)c2ccc(Cl)c(C(F)(F)F)c2)CC1 | 2.3 | 2.9 | 4.2 | -1.9 | -1.7 | .
Cc1cc2c(cc1C)N(C(=O)CSC1=NCCS1)C(C)(C)c1ssc(=S)c1-2 | 37.0* | 7.2 | 30.1 | 3.2 | 8.5 | 14.0
CCOc1ccc(-n2c(SCC(=O)Nc3cccc4ccccc34)nnc2-c2ccncc2)cc1 | -0.3 | 4.9 | . | . | 2.8 | .
CCOC(=O)Cc1c(C)nc2c(-c3ccc(Cl)cc3)c[nH]n2c1=O | 0.8 | 0.7 | 6.7 | 0.5 | 1.7 | .
CC(=O)Nc1ccc(S(=O)(=O)Nc2nc3ccccc3nc2Nc2ccc(N)cc2)cc1 | 40.0* | 22.8* | 15.0 | -1.6 | 1.1 | 23.5

Compound activity (PubChem)
